Test results: PubChem BioAssay
Activity calls are given as the source filed them.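 Rule for the calls, unless noted: active = duplicate-averaged activation above buffer control mean plus 5 SD of those controls; inactive = the rest.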

Legend:
[1] = nonspecific flux increase, KCNQ1-free cells – parental CHO cells, counter-screen for KCNQ1 potentiator project (AID 493006); settings: parental CHO-K1 cells, FluxOR thallium flux, at 10 µM; stronger effect = higher value;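 for activation: fluorescence ratio of max minus min over baseline after K+ and Tl+ depolarization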
Outline: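 Assay system: parental CHO-K1 cells lacking KCNQ1, loaded with FluxOR thallium dye; timing: dye 90 min RT, compound 20 min RT; signal: kinetic thallium-flux fluorescence; repeats: duplicate wells per compound, percent values averaged; benchmarks: buffer and R-L3 controls; reagent: Potassium/thallium depolarization pulse; read-out: fluorescence change ratio scaled 0% buffer, 100% R-L3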

[2] = biological target: Potassium voltage-gated channel subfamily KQT member 1 (Homo sapiens) (UniProt P51787); assay: enhancement of KCNQ1 channel thallium flux – FluxOR thallium flux, CHO cells, duplicates, confirmation (AID 493007;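 active = potentiation averaged over duplicate wells exceeding buffer-only control mean by more than 3 SD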;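 for outcome: cells depolarized by a potassium plus thallium sulfate stimulus after compound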); settings: KCNQ1 cell line, FluxOR thallium flux fluorescence, at 10 µM; stronger effect = higher value, % of reference activator effect, buffer zero
Potassium voltage-gated channel subfamily KQT member 1 (Homo sapiens), sequence (P51787 whole entry, looked up): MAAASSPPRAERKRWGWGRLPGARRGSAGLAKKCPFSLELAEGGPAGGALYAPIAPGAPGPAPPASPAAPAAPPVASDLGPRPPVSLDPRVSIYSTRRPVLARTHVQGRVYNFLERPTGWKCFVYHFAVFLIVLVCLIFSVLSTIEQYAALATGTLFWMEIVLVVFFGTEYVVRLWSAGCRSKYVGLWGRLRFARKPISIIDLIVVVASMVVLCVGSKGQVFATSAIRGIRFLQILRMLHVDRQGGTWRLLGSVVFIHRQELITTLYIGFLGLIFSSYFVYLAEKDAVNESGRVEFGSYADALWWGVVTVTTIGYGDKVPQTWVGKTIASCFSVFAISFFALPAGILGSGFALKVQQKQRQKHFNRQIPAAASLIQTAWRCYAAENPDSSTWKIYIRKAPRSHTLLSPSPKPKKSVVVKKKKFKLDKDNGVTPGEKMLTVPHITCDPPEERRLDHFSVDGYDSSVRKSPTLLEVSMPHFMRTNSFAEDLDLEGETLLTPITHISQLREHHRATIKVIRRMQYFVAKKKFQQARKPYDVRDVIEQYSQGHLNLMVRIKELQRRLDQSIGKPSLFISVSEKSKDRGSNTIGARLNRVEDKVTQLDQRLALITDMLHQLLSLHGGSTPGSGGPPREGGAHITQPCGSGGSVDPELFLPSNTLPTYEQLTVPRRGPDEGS
Outline: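 material = CHO cells stably expressing the KCNQ1 potassium channel | repeats = duplicate wells per compound | measure = percent activation between buffer and R-L3 responses | signal = FluxOR thallium-flux fluorescence, kinetic read | schedule = FluxOR dye loading 90 min, compound exposure 20 min, room temperature | control set = buffer and R-L3 controls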

[3] = biological target: Potassium voltage-gated channel subfamily KQT member 2 (Rattus norvegicus) (UniProt O88943); assay: KCNQ2 thallium flux enhancement – KCNQ2-CHO-K1 cells, selectivity assay for KCNQ1 potentiator project (AID 493009;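 active = mean duplicate potentiation above the buffer control mean plus 5 SD of buffer wells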;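 note: assay conditions were tuned for KCNQ1 rather than KCNQ2 modulators; signal is max minus min fluorescence divided by baseline after thallium stimulus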); settings: FluxOR thallium flux fluorescence, at 10 µM; stronger effect = higher value, scaled: buffer 0, activator control 100
Potassium voltage-gated channel subfamily KQT member 2 (Rattus norvegicus), sequence (O88943 whole entry, looked up): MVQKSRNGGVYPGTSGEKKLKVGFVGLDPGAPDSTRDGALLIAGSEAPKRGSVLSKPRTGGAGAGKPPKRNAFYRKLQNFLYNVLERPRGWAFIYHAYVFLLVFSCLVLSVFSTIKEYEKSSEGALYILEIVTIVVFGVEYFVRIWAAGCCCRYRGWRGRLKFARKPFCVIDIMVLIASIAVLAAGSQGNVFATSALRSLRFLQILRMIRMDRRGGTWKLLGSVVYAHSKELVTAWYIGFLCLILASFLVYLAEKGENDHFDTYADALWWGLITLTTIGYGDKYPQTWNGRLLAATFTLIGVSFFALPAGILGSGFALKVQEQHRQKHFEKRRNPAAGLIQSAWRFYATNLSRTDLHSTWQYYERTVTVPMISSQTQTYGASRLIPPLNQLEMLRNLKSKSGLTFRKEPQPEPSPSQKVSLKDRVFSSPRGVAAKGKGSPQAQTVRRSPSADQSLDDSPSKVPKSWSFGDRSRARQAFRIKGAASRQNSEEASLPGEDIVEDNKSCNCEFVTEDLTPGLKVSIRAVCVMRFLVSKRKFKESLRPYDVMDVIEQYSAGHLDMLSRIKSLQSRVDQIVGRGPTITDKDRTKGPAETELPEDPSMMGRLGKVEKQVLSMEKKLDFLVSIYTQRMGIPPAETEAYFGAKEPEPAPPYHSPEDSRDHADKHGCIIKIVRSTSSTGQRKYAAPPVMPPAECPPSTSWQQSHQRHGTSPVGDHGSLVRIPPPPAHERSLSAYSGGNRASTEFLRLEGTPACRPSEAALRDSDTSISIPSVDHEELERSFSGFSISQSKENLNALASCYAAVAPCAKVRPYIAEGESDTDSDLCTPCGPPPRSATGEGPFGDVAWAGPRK

[4] = biological target: Potassium voltage-gated channel subfamily KQT member 1 (Homo sapiens) (UniProt P51787); assay: KCNQ1 activators by electrophysiology – IonWorks patch clamp, KCNQ1-CHO cells, orthogonal assay for KCNQ1 potentiator project, confirmation (AID 493184;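 active = current rise at least 3 SD above the untreated control mean in each of two repeat wells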); settings: automated patch clamp current, at 10 µM; stronger effect = higher value
Outline: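 Assay system – CHO cells carrying KCNQ1 · Medium – pH 7.4 external bath · Probe or stimulus – depolarizing pulse to +40 mV from -90 mV · Compound dosing – one dose, 10 µM final · Measured by – automated perforated-patch electrophysiology · Measure – % potentiation of steady-state current relative to pre-compound · Repeats – two replicates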

[5] = biological target: Potassium voltage-gated channel subfamily E member 1 (Homo sapiens) + Potassium voltage-gated channel subfamily KQT member 1 (Homo sapiens) (UniProt P15382+P51787); assay: KCNQ1-E1 channel activation – thallium flux, CHO-K1 KCNQ1/E1 cells, selectivity assay for KCNQ1 potentiator project, confirmation (AID 493186;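 active = mean duplicate activation above the buffer control mean plus 5 SD of those controls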); settings: FluxOR thallium flux, at 10 µM; stronger effect = higher value
Potassium voltage-gated channel subfamily E member 1 (Homo sapiens) + Potassium voltage-gated channel subfamily KQT member 1 (Homo sapiens), sequence (P51787 whole entry, looked up): as the sequence (P51787 whole entry, looked up) above
Outline: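 Assay system: CHO-K1 cells with KCNQ1/E1 | Dosing: Single compound concentration per well | Incubation: Dye 90 min, compound 20 min, room temperature | Measured by: FluxOR Tl+ flux fluorescence, kinetic read | Controls: Buffer low control, R-L3 high control | Replicates: Duplicate wells per compound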

Row | Structure (SMILES) | outcome [1] | outcome [2] | outcome [3] | outcome [4] | outcome [5] | potentiation [2] | potentiation [3] | activation [1] | activation [5]
1 | O=C(NCc1ccccn1)C1CCN(Cc2cccc(OCc3ccccc3)c2)CC1 | inactive | inactive | inactive | inactive | inactive |  |  |  | 
2 | COc1ccc(-c2csc(NC(=S)NC(=O)c3cccs3)n2)cc1Br | inactive | inactive | inactive | inactive | inactive |  |  |  | 
3 | O=c1sc(N2CCN(c3ccccc3F)CC2)nc2ccsc12 | inactive | inactive | inactive | inactive |  |  |  |  | 
4 | Cc1cccc(NC(=O)c2cccc(NC(=O)Cc3cccs3)c2)c1 | inactive |  | inactive | inactive | inactive | 17.5% (active) |  |  | 
5 | O=C1CC(c2cccs2)Cc2nc(NC(=O)C3CC3)ncc21 (stereo unspecified) | inactive | inactive | inactive | inactive |  |  |  |  | 
6 | c1ccc(CNc2nc3ccccc3[nH]2)cc1 | inactive | inactive | inactive | inactive | inactive |  |  |  | 
7 | O=C(NC(=S)Nc1ccccn1)c1cc(-c2ccccc2)nc2ccccc12 | inactive |  | inactive | inactive |  | 18% (active) |  |  | 
8 | C=CCNC(=S)Nc1nc2c(cc1C(=O)OCC)CCCC2 | inactive |  | inactive | inactive | inactive | 39% (active) |  |  | 
9 | CCc1ccc(C2c3[nH]c4ccccc4c3CCN2C(=O)CNC(N)=O)cc1 (stereo unspecified) | inactive |  |  | inactive |  | 31% (active) | 156% (active) |  | 
10 | O=C(CNS(=O)(=O)c1ccc([N+](=O)[O-])cc1)N/N=C\c1ccc(O)cc1 | inactive |  |  | inactive | inactive | 24% (active) | 154% (active) |  | 
11 | Oc1ccc(N=Nc2ccc3c(c2)OCCO3)c2cccnc12 |  |  |  | inactive |  | 92.5% (active) | 384% (active) | 261% (active) | 
12 | COC(=O)[C@H](C)NC(=O)Nc1cc(Cl)ccc1C | inactive | inactive | inactive | inactive | inactive |  |  |  | 
13 | CCOC(=O)c1cccc(NC(=O)CCc2nnc3ccc(N4CCCCC4)nn23)c1 | inactive | inactive | inactive | inactive | inactive |  |  |  | 
14 | CCC(=O)Nc1cc(-c2nn3c(C)nnc3s2)ccc1C | inactive | inactive | inactive | inactive |  |  |  |  | 
15 | COc1ccc(-n2ccnc(SCC(=O)NC3CCCC3)c2=O)cc1OC | inactive | inactive | inactive | inactive | inactive |  |  |  | 
16 | COc1ccc(CC(=O)NC(=S)Nc2cccc(C)c2)cc1 | inactive | inactive | inactive | inactive | inactive |  |  |  | 
17 | Cc1ccc(C(=O)O/N=C(\N)Cc2cccs2)c(Cl)c1 | inactive | inactive | inactive | inactive |  |  |  |  | 
18 | O=C1CN(c2nc(-c3cccs3)nc3sc4c(c23)CCCC4)CCN1 |  |  |  | inactive |  | 415% (active) | 492% (active) | 259% (active) | 
19 | Fc1ccc(/C=N/n2c(C3CCCCC3)n[nH]c2=S)cc1 | inactive | inactive | inactive | inactive | inactive |  |  |  | 
20 | O=C(COc1ccccc1Cl)NC(=S)N1CCc2ccccc21 | inactive | inactive | inactive | inactive | inactive |  |  |  | 
21 | CCOC(=O)c1cnn(-c2nc(SC)nc3sc4c(c23)CCCC4)c1N | inactive |  |  | inactive | inactive | 29.5% (active) | 142% (active) |  | 

Row | Structure (SMILES) | outcome [1] | outcome [2] | outcome [3] | outcome [4] | outcome [5] | potentiation [2] | potentiation [3] | activation [1] | activation [5]
22 | CC(=O)c1c(C)[nH]c(C(=O)OCc2nc3ccsc3c(=O)[nH]2)c1C | inactive | inactive | inactive | inactive |  |  |  |  | 
23 | COc1cccc(C(=O)NNC(=O)C(=O)Nc2ccc(C)cc2)c1 |  |  |  | inactive |  | 92% (active) | 308% (active) | 206% (active) | 
24 | Cc1ccc(C)c(-n2c3nc(=O)n(C)c(=O)c-3cc3ccccc32)c1 | inactive | inactive | inactive | inactive | inactive |  |  |  | 
25 | O=C(C1CCCCC1)N(CCN1CCCC1)c1nc2ccccc2s1 | inactive | inactive | inactive | inactive |  |  |  |  | 
26 | CCOC(=O)C(Sc1nnc(-c2ccncc2)o1)C(C)=O (stereo unspecified) | inactive | inactive | inactive | inactive | inactive |  |  |  | 
27 | O=C(CN(Cc1ccccc1Cl)C(=O)c1csnn1)NC1CCCC1 | inactive | inactive | inactive | inactive |  |  |  |  | 
28 | O=C(NC(=S)NCCC1=CCCCC1)c1ccco1 |  |  |  | inactive |  | 97% (active) | 315% (active) | 324% (active) | 
29 | O=C(c1ccccc1NS(=O)(=O)c1ccc(Br)cc1)N1CCOCC1 |  |  |  | inactive |  | 112% (active) | 326% (active) | 306% (active) | 
30 | Cn1nnc(NC(=O)C(c2ccccc2)c2ccccc2)n1 | inactive | inactive | inactive | inactive | inactive |  |  |  | 
31 | Cc1ccc(-n2c(C)cc(/C=N/NC(=O)c3ccncc3)c2C)c(C)c1 | inactive | inactive | inactive | inactive | inactive |  |  |  | 
32 | CCOC(=O)C1CCCN(C(=O)Cn2sc3nc(C)cc(C)c3c2=O)C1 (stereo unspecified) | inactive | inactive | inactive | inactive | inactive |  |  |  | 
33 | COc1ccc(-c2csc(N(CCCN(C)C)C(=O)c3ccccc3C)n2)cc1 | inactive | inactive | inactive | inactive | inactive |  |  |  | 
34 | Cc1ccc2cc(/C=N/NC(=O)CN3CCCCC3)c(Cl)nc2c1 | inactive | inactive | inactive | inactive | inactive |  |  |  | 
35 | Cn1cc(C(=O)N/N=C/c2ccc([N+](=O)[O-])cc2)c2ccccc21 | inactive | inactive | inactive | inactive | inactive |  |  |  | 
36 | CN1C(=O)c2ccc(NC(=O)c3c(F)c(F)c(F)c(F)c3F)cc2C1=O | inactive |  | inactive | inactive | inactive | 25.5% (active) |  |  | 
37 | O=C(CSc1nnc(NC(=O)C2CCC2)s1)Nc1ccc(N2CCOCC2)cc1 | inactive | inactive | inactive | inactive | inactive |  |  |  | 
38 | COC(=O)c1sccc1NC(=O)CSc1ccccc1NS(=O)(=O)c1cc(Cl)ccc1Cl | inactive | inactive | inactive | inactive | inactive |  |  |  | 
39 | Cc1ccsc1/C=N/Nc1nc2ccccc2s1 | inactive | inactive | inactive | inactive | inactive |  |  |  | 
40 | Cc1ccc(OCC(=O)NNC(=S)NC(=O)C2CCCCC2)c(C)c1 | inactive |  | inactive | inactive | inactive | 26.5% (active) |  |  | 
41 | CC(Sc1nncs1)C(=O)NC1CCCCC1C (stereo unspecified) | inactive | inactive | inactive | inactive | inactive |  |  |  | 
42 | CCOC(=O)N1CCN(C(=S)NC(=O)c2ccc(Br)cc2)CC1 | inactive | inactive | inactive | inactive | inactive |  |  |  | 

Row | Structure (SMILES) | outcome [1] | outcome [2] | outcome [3] | outcome [4] | outcome [5] | potentiation [2] | potentiation [3] | activation [1] | activation [5]
43 | CCCC(=O)n1nc(-c2ccc(C)cc2)nc1NCc1ccco1 | inactive |  |  | inactive | inactive | 80% (active) | 148% (active) |  | 
44 | CCOC(=O)c1c(NC(=O)CN2CCN(C(=O)c3ccco3)CC2)sc2c1CCCC2 | inactive |  | inactive | inactive | inactive | 39.5% (active) |  |  | 
45 | CCCOc1ccc(C(=O)NNC(=S)NC(=O)c2cc(-c3ccccc3)nc3ccccc23)cc1 | inactive |  | inactive | inactive | inactive | 23.5% (active) |  |  | 
46 | Cc1sc2ncnc(N3CCN(Cc4ccccc4)CC3)c2c1-c1ccccc1 | inactive |  | inactive | inactive | inactive | 184% (active) |  |  | 
47 | Cc1ccc(C(=O)NC(=S)N(C)C2CCCCC2)cc1Br | inactive |  |  | inactive |  | 61% (active) | 159% (active) |  | 40.1% (active)
48 | S=C(Nc1ccc(Cl)cc1)c1nc2ccccc2s1 | inactive |  | inactive | inactive |  | 47.5% (active) |  |  | 23.8% (active)
49 | CCOc1cc(CN2CCN(C(=O)CC(C)C)CC2)ccc1OC | inactive |  | inactive | inactive | inactive | 23.5% (active) |  |  | 
50 | CC(=O)/C=C/c1ccc2ccccc2n1 | inactive | inactive | inactive | inactive | inactive |  |  |  | 
51 | Oc1c(/C=N/c2ccccn2)sc2ccccc12 | inactive |  | inactive | inactive | inactive | 18% (active) |  |  | 
52 | O=C(NC1=NCCS1)c1ccc(N2CCCC2=O)cc1 | inactive |  | inactive | inactive | inactive | 28.5% (active) |  |  | 
53 | Cc1cccc(C(=O)O/N=C(\N)c2cccc([N+](=O)[O-])c2)c1 | inactive | inactive | inactive | inactive | inactive |  |  |  | 
54 | O=C(NC(=S)N1CCCCCC1)c1ccccc1Cl | inactive |  |  | inactive | inactive | 25% (active) | 146% (active) |  | 
55 | Cc1onc(-c2ccccc2)c1C(=O)NC(=S)NNC(=O)c1ccccc1O | inactive |  | inactive | inactive | inactive | 17.5% (active) |  |  | 
56 | COc1ccc(C(=O)NNC(=S)NC(=O)c2cc(-c3ccccc3)nc3ccccc23)cc1 | inactive | inactive | inactive | inactive | inactive |  |  |  | 
57 | C=CCn1c(=S)[nH]c2cc(-c3ccccc3)sc2c1=O | inactive | inactive | inactive | inactive | inactive |  |  |  | 
58 | S=c1[nH]nc(-c2ccco2)n1/N=C/c1cccc(Cl)c1Cl | inactive |  | inactive | inactive | inactive | 23.5% (active) |  |  | 
59 | Cc1cccc2sc(N(CCCN(C)C)C(=O)c3ccc4ncsc4c3)nc12 | inactive | inactive | inactive | inactive | inactive |  |  |  | 
60 | Cc1cc(C)cc(OCC(=O)NNC(=O)c2cc3ccccc3o2)c1 | inactive | inactive | inactive | inactive | inactive |  |  |  | 
61 | O=C(NNC(=O)c1cc(-c2ccccc2)nn1-c1ccccc1)c1ccccc1 | inactive | inactive | inactive | inactive | inactive |  |  |  | 
